Measurements gathered from unrelated publications.
Lines come from different studies, so protocols differ.
Target: Dual specificity tyrosine-phosphorylation-regulated kinase 1B (DYRK1B, Homo sapiens, UniProt Q9Y463)
Effect on: enzyme activity
Mode: inhibitor

test	conditions	remaining activity [%]	Structure (SMILES)
radiometric	1 µM	114	O=C(O)c1ccc2c(c1)nc(NCCc1ccccc1)c1ccncc12
	5 µM	87	O=C(Nc1cnn(-c2csc(C(=O)NC3COC3)c2)c1)Nc1ccccc1Cl
	1 µM	101	COc1cc(Cl)c(C(=O)N[C@@H](CN[C@H]2CC[C@@H](N)CC2)Cc2ccc(C#N)cc2)cc1-c1ccc(CN[C@H](C)c2ccc(C)cc2)o1
radiometric	1 µM	65	O=C(O)c1ccc2c(c1)nc(Nc1ccc(Cl)cc1)c1ccncc12
	5 µM	82.8	O=C(Nc1cnn(-c2csc(C(=O)NC3COC3)c2)c1)Nc1c(F)cccc1Cl
	1 µM	15.3	CC(C)(O)[C@H]1CC[C@H](Nc2ccc3ncc(-c4cccc(C(F)(F)F)c4)n3n2)CC1
	20 µM	80	Nc1ncnc2occ(-c3ccc(NC(=O)Nc4cc(C(F)(F)F)ccc4F)cc3)c12
radiometric	1 µM	80	Cc1cnc(NC2CCOCC2)nc1-n1cnc(C(=O)NC(CN)c2cc(F)cc(Cl)c2)c1 (centres unmarked)
